This is an account of results in ChEMBL document CHEMBL4334488 (J Med Chem, 2019).

One series addresses Histamine H1 receptor (Homo sapiens, UniProt P35367). Put plainly: Displacement of 5 nM [3H-pyrilamine from human H1R expressed in Sf9 cell membranes co-expressing RGS4 by competition binding assay. Put shortly:
(§1)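 Competition binding on Sf9 membranes in 100 μL with 0.2% BSA. Membrane protein: 5−25 μg (H4R), 24−35 μg (H3R), 15 μg (H2R), 23 μg (H1R). Normalized total binding was plotted against log competitor. Two to four independent experiments, each in triplicate.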

The target in series [1] is T1, Histamine H3 receptor (Homo sapiens, UniProt Q9Y5N1). Put plainly: Displacement of 3 nM [3H]Nalpha-methylhistamine from human H3R expressed in Sf9 cell membranes co-expressing Gia2 and beta1gamma2 by competition binding assay. Put shortly:
as §1

In series [2] the target is T1, Histamine H3 receptor. In words: Displacement of 2 nM [3H]UR-PI294 from human H3R expressed in Sf9 cell membranes co-expressing Gia2 and beta1gamma2 by competition binding assay. In outline: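 Competition binding on Sf9 membranes in 100 μL with 0.2% BSA. Membrane protein: 5−25 μg (H4R), 24−35 μg (H3R), 15 μg (H2R), 23 μg (H1R). […] Normalized total binding was plotted against log competitor. Two to four independent experiments, each in triplicate.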

Series [3] is filed under the species Homo sapiens. Put plainly: Selectivity index, ratio of Ki for displacement of 2 nM [3H]UR-PI294 from human H3R expressed in Sf9 cell membranes co-expressing Gia2 and beta1gamma2 by competition binding assay to Ki for displacement of 40 nM [3H]-histamine from human H4R expressed in Sf9 cell membranes co-expressing Gia2 and beta1gamma2 by competition binding assay.

The species named for series [4] is Homo sapiens. Put plainly: Selectivity index, ratio of Ki for [3H]UR-DE257 from human H2R expressed in Sf9 cell membranes co-expressing GsalphaS by competition binding assay to Ki for displacement of 40 nM [3H]-histamine from human H4R expressed in Sf9 cell membranes co-expressing Gia2 and beta1gamma2 by competition binding assay.
For series [5], the target named is T2, Histamine H4 receptor (Homo sapiens, UniProt Q9H3N8). In words: Displacement of 40 nM [3H]-histamine from human H4R expressed in Sf9 cell membranes co-expressing Gia2 and beta1gamma2 by competition binding assay. In outline: as §1
For a further series, the target named is Histamine H2 receptor (Homo sapiens, UniProt P25021). Put plainly: Displacement of 20 nM [3H]UR-DE257 from human H2R expressed in Sf9 cell membranes co-expressing GsalphaS by competition binding assay. Put shortly: as §1
Series [6] can be described thus: Chemical stability in PBS buffer at pH 7.4 at 200 uM at 23 degC measured over 24 hrs by RP-HPLC analysis. The series is classed as physicochemical. The conditions noted are these: pH 7.4, 24 h. In outline: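 Compounds diluted to 200 μM in PBS pH 7.4 from a 10 mM DMSO stock, incubated at 23 °C for 24 h, and analysed by RP-HPLC with detection at 220 nm.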
Series [7] deals with Histamine H4 receptor (Rattus norvegicus) (UniProt Q91ZY1).
In series [8] the target is T2, Histamine H4 receptor.
For series [9], the target named is T3, Histamine H4 receptor (Mus musculus) (UniProt Q91ZY2).
T3 sequence (whole entry): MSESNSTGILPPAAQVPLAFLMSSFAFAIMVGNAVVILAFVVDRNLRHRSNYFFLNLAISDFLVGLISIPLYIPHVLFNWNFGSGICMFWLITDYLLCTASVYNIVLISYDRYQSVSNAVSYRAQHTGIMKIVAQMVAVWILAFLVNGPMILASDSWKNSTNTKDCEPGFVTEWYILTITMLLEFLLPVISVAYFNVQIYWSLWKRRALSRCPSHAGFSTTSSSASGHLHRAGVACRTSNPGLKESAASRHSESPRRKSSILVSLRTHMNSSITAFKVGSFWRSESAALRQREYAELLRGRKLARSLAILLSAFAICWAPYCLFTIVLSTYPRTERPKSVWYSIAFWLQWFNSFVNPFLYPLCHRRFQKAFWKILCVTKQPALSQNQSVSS

Series [10] has as its target T4, Histamine H4 receptor (Mus musculus, UniProt Q91ZY2).
T4 sequence (Q91ZY2 whole entry): T3 sequence (whole entry)
In words: Agonist activity at mouse H4R by [35S]-GTPgammaS-binding assay. The series is classed as functional. A general note: Binding of GTPγS marks nucleotide exchange on a G protein.

Series [11] addresses T2, Histamine H4 receptor. Put plainly: Agonist activity at human H4R by [35S]-GTPgammaS-binding assay. The series is classed as functional.
Series [12] in a line: Chemical stability in EtOH/H2O (70:30) at -20 degC measured over 11 months. The series is classed as physicochemical. Particulars: 8035.5 h. In outline:
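Radioligand stored in EtOH/H2O 70:30 at −20 °C. Radiochemical purity was checked by HPLC with UV and radiometric detection after spiking with the unlabeled compound, 4 days after synthesis and again after 11 months.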

For series [13], the target named is T2, Histamine H4 receptor. In words: Binding affinity to human H4R.

Bounds are passed on as bounds.

Histamine H1 receptor, sequence (P35367 whole entry, looked up): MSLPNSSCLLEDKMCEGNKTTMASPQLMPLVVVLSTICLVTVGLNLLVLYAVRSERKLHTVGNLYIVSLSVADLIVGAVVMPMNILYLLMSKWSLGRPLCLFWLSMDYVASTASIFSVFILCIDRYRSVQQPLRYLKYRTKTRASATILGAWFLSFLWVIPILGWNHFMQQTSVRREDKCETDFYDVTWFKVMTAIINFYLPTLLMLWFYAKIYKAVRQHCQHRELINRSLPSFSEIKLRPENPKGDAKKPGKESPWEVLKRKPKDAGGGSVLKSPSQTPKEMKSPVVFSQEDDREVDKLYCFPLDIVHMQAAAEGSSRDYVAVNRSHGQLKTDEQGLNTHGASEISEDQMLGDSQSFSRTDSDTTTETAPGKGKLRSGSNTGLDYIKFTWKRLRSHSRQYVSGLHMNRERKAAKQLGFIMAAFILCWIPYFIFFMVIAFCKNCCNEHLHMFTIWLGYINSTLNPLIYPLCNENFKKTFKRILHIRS
T1 sequence (Q9Y5N1 whole entry): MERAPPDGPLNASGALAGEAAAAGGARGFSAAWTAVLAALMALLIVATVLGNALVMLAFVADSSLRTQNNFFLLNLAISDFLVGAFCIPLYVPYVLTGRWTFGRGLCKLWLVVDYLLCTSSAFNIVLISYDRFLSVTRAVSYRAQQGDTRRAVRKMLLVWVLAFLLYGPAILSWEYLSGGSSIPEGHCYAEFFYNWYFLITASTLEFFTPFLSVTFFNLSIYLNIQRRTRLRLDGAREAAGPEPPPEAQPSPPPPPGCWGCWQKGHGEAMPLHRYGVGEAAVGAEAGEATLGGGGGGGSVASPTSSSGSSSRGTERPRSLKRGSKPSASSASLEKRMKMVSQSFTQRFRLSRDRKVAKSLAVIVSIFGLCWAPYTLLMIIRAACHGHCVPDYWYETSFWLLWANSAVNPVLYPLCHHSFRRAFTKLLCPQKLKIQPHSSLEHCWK
T2 sequence (Q9H3N8 whole entry): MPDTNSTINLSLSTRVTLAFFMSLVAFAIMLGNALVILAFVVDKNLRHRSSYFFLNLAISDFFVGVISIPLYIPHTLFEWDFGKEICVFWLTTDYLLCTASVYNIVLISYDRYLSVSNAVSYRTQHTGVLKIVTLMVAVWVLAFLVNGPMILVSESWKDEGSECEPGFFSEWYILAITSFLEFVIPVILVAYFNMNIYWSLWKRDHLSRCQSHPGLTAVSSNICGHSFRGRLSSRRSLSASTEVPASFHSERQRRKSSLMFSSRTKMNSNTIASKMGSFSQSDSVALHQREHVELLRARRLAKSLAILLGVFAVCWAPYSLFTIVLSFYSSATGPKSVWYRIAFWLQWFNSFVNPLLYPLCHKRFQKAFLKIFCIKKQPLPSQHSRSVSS
Histamine H4 receptor (Rattus norvegicus), sequence (Q91ZY1 whole entry): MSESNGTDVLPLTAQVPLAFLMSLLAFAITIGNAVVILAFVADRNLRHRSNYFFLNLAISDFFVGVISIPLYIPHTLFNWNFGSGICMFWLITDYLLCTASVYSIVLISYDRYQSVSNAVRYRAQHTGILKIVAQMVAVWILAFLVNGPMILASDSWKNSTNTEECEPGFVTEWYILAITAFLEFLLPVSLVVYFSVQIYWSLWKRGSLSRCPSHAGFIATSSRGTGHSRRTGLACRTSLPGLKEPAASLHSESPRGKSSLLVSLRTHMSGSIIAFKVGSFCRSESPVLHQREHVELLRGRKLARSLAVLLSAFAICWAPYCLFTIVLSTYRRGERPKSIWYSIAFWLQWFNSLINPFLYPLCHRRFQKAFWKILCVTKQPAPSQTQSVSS
Histamine H2 receptor, sequence (P25021 whole entry): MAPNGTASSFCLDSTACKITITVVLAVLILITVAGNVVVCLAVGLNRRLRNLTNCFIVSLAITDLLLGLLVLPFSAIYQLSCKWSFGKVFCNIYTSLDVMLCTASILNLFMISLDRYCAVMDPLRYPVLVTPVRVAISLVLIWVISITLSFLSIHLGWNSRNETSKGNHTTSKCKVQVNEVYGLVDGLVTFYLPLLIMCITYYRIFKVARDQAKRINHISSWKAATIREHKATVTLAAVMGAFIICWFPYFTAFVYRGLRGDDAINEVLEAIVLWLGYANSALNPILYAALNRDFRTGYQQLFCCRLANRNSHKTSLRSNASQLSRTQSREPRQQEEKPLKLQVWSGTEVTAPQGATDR

Consider `CC(C)(C)CNc1nccc(NCCN)n1`, for which the results for the Ki at Histamine H1 receptor and on Histamine H3 receptor [1] were > 1000 nM and 692 nM, respectively.

Take `CCC(=O)N[C@@H]1CCN(c2ccnc(NCC(C)(C)C)n2)C1`: the Ki on Histamine H3 receptor [2] and at Histamine H3 receptor [1] was 3020 nM each time.

For the compound `CC(C)(C)CNc1nccc(NC2CCNCC2)n1`, the Ki (commonly a measure of affinity in units of concentration, obtained from inhibition or displacement) at Histamine H3 receptor [2] was 3470 nM; on Histamine H1 receptor, > 10000 nM; at Histamine H4 receptor [5], 1910 nM; at Histamine H2 receptor it was > 10000 nM; on Histamine H3 receptor [1], 3470 nM. Further, the values for the Ratio Ki in the series listed under Homo sapiens [3] and in the series listed under Homo sapiens [4] were 1.6 and > 4.7, respectively.

For `CC(C)(C)CNc1nccc(N2CCc3nc[nH]c3C2)n1.O=C(O)C(F)(F)F.O=C(O)C(F)(F)F`, on Histamine H3 receptor [1], the affinity corresponds to a Ki of 3.31 nM. Besides, in [6], the Stability result was “Stable”.

Regarding `CC(C)(C)CNc1nccc(NC2CCNC2)n1` (stereo not given), the Ki is 204 nM on Histamine H3 receptor [2], > 10000 nM at Histamine H1 receptor and 204 nM on Histamine H3 receptor [1].

In the case of `CC(C)(C)CNc1nccc(NCCCN)n1`, the Ki on Histamine H3 receptor [2] is 5620 nM; at Histamine H1 receptor it was > 10000 nM; on Histamine H3 receptor [1] it was 5620 nM.

`N=C(NCc1ccc(Cl)cc1)SCCCc1c[nH]cn1`: the pKb (as a rule, −log10 of the Kb, conventionally taken in molar units) in series [7] was found to be 6.28.

Take `Cc1[nH]cnc1CSCCNc1ccnc(NCC(C)(C)C)n1`: the figures for the Ki on Histamine H1 receptor and on Histamine H3 receptor [1] were > 1000 nM and > 10000 nM, respectively.

Regarding `CC(C)(C)CNc1nccc(N2CCNCC2)n1`, the inhibitory constant (Ki) at Histamine H3 receptor [1] was > 10000 nM.

On to `CN1CCN(c2ccnc(NCC(C)(C)C)n2)CC1`, for which the affinity at Histamine H3 receptor [1] corresponds to a Ki of 5500 nM.

As for `CC(C)(C)CNc1nccc(N2CCN(CCN)CC2)n1`, the Ki on Histamine H3 receptor [1] is > 10000 nM.

With `CC(C)(C)CNc1nccc(N2CCCN(C(=N)N)CC2)n1`, the Ki on Histamine H3 receptor [1] was > 10000 nM.

Consider `CC(C)(C)CNc1nccc(NCCCc2c[nH]cn2)n1`, for which the affinity at Histamine H3 receptor [2], expressed as Ki, was 9.33 nM.

Consider `CC(C)(C)CNc1nccc(NCCc2c[nH]cn2)n1`, for which the Ki at Histamine H3 receptor [2] was 9.55 nM; at Histamine H4 receptor [5], 204 nM.

Regarding `CN(C)[C@@H]1CCN(c2ccnc(NCC(C)(C)C)n2)C1.O=C(O)C(F)(F)F.O=C(O)C(F)(F)F`, the Ki on Histamine H1 receptor is > 10000 nM. Also, the Stability result in series [6] is reported as “Stable”.

As for `CN1CCCN(c2ccnc(NCC(C)(C)C)n2)CC1.O=C(O)C(F)(F)F.O=C(O)C(F)(F)F`, the Ki at Histamine H1 receptor is > 10000 nM; on Histamine H3 receptor [1] it was 2400 nM. For the same compound, the Stability entry in series [6] is “Stable”.

`S=C(NC1CCCCC1)N1CCC(c2cnc[nH]2)CC1`: the pKb in series [7] worked out at 6.44; at Histamine H4 receptor [8], 6.83; in [9], 7.12.

For `NC(=NCc1ccc(Cl)cc1)SCCCc1cnc[nH]1` [CLOBENPROPIT], the figures for the EC50 at Histamine H4 receptor [10] and at Histamine H4 receptor [11] were 851 nM and 22.4 nM, respectively.

Turning to `CC(C)(C)CNc1nccc(N2CC[C@@H](NC(=N)N)C2)n1.O=C(O)C(F)(F)F.O=C(O)C(F)(F)F`, the Ki is > 10000 nM at Histamine H1 receptor and 1120 nM at Histamine H3 receptor [1]. Also, the Stability entry in [6] was “Stable”.

At Histamine H3 receptor [1], `CC(C)(C)CNc1nccc(N2CC[C@@H](N)C2)n1` gave a Ki of 13.8 nM.

Take `O=C(O)C(F)(F)F.O=C(O)C(F)(F)F.[3H]C([3H])([3H])N(C)[C@@H]1CCN(c2ccnc(NCC(C)(C)C)n2)C1`: the Stability result in series [12] was “Stable”.

`NC(=NCCc1ccc(I)cc1)SCCCc1cnc[nH]1` [IODOPHENPROPIT] had a Ki on Histamine H4 receptor [13] of 12.6 nM. This counts as double-digit nanomolar.

For the compound `CC(C)(C)CNc1nccc(N2CCN(C(=N)N)CC2)n1`, the Ki on Histamine H1 receptor was > 1000 nM; on Histamine H3 receptor [1], 6030 nM.

Take `CN[C@@H]1CCN(c2ccnc(NCC(C)(C)C)n2)C1`: the Ki on Histamine H3 receptor [2] and on Histamine H3 receptor [1] was 27.5 nM in each case.

`CC(C)(C)CNc1nccc(N2CCCNCC2)n1`: the affinity at Histamine H3 receptor [2] corresponds to a Ki of 537 nM.
